The target in series [1] is Substance-P receptor (Homo sapiens, UniProt P25103). Nature of the series: In vitro binding affinity towards Human Tachykinin receptor 1. The method in brief:
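Membranes from CHO cells expressing cloned human NK1 receptor, incubated with 3H-[Sar9,Met(O2)11]SP (0.5 nM final) in 20 mM HEPES, 1 mM MnCl2, pH 7.4, for 60 min at 28 °C. Nonspecific binding was defined with Sar9SP. Bound radioactivity was collected by filtration, washed with ice-cold 50 mM Tris pH 7.4, then counted by scintillation.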

Series [2] deals with T1, Substance-K receptor (Homo sapiens, UniProt P21452).
T1 sequence (P21452 whole entry): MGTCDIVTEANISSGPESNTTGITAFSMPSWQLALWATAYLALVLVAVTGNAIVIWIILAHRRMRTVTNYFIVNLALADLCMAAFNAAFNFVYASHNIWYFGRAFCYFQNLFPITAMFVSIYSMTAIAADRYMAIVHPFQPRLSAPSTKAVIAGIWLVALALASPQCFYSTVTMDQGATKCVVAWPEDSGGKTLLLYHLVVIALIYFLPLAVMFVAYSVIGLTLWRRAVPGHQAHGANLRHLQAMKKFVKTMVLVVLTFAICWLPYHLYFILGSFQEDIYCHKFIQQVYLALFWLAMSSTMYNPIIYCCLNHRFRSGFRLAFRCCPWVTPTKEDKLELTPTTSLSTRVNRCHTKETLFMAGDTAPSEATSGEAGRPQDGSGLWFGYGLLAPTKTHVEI
Nature of the series: In vitro binding affinity towards Human Tachykinin receptor 2. The procedure, abridged: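 Membranes from CHO cells expressing cloned human NK2 receptor, incubated with 125I-neurokinin A (1.4 nM final) in 20 mM HEPES, 1 mM MnCl2, pH 7.4, for 60 min at 28 °C. Nonspecific binding was defined with NKA. Bound radioactivity was collected by filtration, washed with ice-cold 50 mM Tris pH 7.4, then counted by scintillation.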

Series [3] can be described thus: Bioavailability in guinea pig (dose 10 mg/kg p.o.). Type of series: ADME, organism-based, Cavia porcellus. To be noted: in vivo, po. The method in brief:
(§1)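 Guinea pigs given a single oral dose of 10 mg/kg (n = 7) as a microemulsion (2% DMSO/20% Sandimmon placebo/78% saline) or as a cremophor/2% DMSO formulation. Food was withdrawn up to 18 h predose, and animals carried heparin-flushed cannulas. Blood was sampled at 60, 120, 240, 360, 480, 720 and 1440 min. The read-outs were t1/2, Cmax, AUC0–24h and bioavailability.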

Series [4] can be described thus: Area Under the concentration-time curve from zero time to 24 hr in guinea pig when given at a dose of 10 mg/kg perorally (Microemulsion). Type of series: ADME, organism-based, Cavia porcellus. More on the design: time < 24 hr, dose 10 mg/kg, route oral. The settings on record: in vivo, po. The procedure, abridged:
as §1

A short description of series [5]: Area Under the concentration-time curve from zero time to 24 hr in guinea pig when given at a dose of 10 mg/kg perorally (cremophor). The class given is ADME, organism-based, Cavia porcellus. To be noted: in vivo, po. Also on record: time < 24 hr, dose 10 mg/kg, route oral. The procedure, abridged:
as §1

The nature of series [6]: Area Under the concentration-time curve from zero time to 24 hr in guinea pig when given at a dose of 3 mg/kg intravenously. The settings on record: in vivo, iv. Also on record: time < 24 hr, dose 3 mg/kg, route intravenous. Type of series: ADME, organism-based, Cavia porcellus. The method in brief: (§2)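 Guinea pigs given 3 mg/kg iv via the jugular vein (n = 6) in a cremophor formulation, with cannulas flushed with heparinized saline. Blood was sampled at 5, 30, 60, 120, 240, 360, 720 and 1440 min. The read-outs were terminal elimination half-life and AUC0–24h.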

The nature of series [7]: (§3) Half life period in guinea pig when given at a dose of 10 mg/kg perorally. The class given is ADME, organism-based, Cavia porcellus. More on the design: dose 10 mg/kg, route oral. The settings on record: in vivo, po. The procedure, abridged:
as §1

Series [8] concerns Cavia porcellus. Described as §3. Type of series: ADME, organism-based. Also on record: dose 10 mg/kg, route oral. The settings on record: in vivo, po. The procedure, abridged: as §1
A short description of series [9]: Half life period in guinea pig when given at a dose of 3 mg/kg intravenously. Type of series: ADME, organism-based, Cavia porcellus. More on the design: dose 3 mg/kg, route intravenous. The settings on record: in vivo, iv. The method in brief: as §2
Series [10] in a line: (§4) Plasma concentration in Blood of guinea pig when given at a dose of 10 mg/kg perorally. More on the design: dose 10 mg/kg, route oral. The settings on record: plasma, po. Type of series: ADME, organism-based, Cavia porcellus. The method in brief: as §1
Series [11] relates to Cavia porcellus. The description is as §4. The class given is ADME, organism-based. Also on record: dose 10 mg/kg, route oral. To be noted: in vivo, po. The procedure, abridged: as §1
The target of series [12] is Substance-P receptor (Cavia porcellus, UniProt P30547). Nature of the series: In vitro relative antagonist potency towards guinea pig Tachykinin receptor 1. Type of series: functional. The settings on record: read-out: pA2 (converted).
The target of series [13] is T2, Substance-K receptor (Cavia porcellus, UniProt Q64077).
T2 sequence (Q64077 whole entry): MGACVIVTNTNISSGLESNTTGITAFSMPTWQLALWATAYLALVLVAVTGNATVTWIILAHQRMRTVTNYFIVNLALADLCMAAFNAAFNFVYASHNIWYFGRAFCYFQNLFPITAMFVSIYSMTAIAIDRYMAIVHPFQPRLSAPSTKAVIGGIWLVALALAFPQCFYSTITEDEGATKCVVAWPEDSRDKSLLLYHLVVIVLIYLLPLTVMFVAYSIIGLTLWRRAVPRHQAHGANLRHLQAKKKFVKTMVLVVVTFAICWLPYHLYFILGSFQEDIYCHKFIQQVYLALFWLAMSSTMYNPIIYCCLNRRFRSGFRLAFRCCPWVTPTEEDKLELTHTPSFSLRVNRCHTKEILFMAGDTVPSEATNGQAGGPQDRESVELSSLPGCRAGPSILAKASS
Briefly: In vitro relative antagonist potency towards guinea pig Tachykinin receptor 2. The class given is functional. To be noted: read-out: pA2 (converted).

Series [14] has as its system Saimiri sciureus. Nature of the series: In vivo Effective peroral dose which inhibits Beta-ala8-Neurokinin A induced bronchoconstriction (dynamic compliance) in squirrel monkey. To be noted: in Primates, po.
The test system of series [15] is Saimiri sciureus. Briefly: In vivo Effective peroral dose which inhibits Beta-ala8-Neurokinin A induced bronchoconstriction (airways resistance) in squirrel monkey. The settings on record: in Primates, po.

Four compounds from ChEMBL document CHEMBL1144988, “Stereoselective preparation of N-[(R,R)-(E)-1-(3,4-dichlorobenzyl)-3- (2-oxoazepan-3-yl)carbamoyl]allyl-N-methyl-3,5-bis(trifluoromethyl)benzamide, a potent and orally active dual neurokinin NK(1)/NK(2) receptor antagonist” (J Med Chem, 2003) can be followed below.

Where “and” joins values, the source holds several entries; their conditions need not be identical. Equal entries are not always repeated.

Chain of Substance-P receptor (Homo sapiens, UniProt P25103) (P25103 whole entry): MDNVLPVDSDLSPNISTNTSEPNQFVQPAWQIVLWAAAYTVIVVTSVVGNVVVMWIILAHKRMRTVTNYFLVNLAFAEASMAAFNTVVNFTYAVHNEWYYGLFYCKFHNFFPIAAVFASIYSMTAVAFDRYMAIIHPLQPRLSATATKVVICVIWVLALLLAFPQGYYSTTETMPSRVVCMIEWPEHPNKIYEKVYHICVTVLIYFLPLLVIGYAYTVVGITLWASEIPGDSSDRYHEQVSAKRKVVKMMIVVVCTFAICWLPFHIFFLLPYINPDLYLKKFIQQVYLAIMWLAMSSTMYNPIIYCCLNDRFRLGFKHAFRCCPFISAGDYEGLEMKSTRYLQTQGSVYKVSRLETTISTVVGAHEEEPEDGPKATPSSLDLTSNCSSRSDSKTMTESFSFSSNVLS
Chain of Substance-P receptor (Cavia porcellus, UniProt P30547) (P30547 whole entry): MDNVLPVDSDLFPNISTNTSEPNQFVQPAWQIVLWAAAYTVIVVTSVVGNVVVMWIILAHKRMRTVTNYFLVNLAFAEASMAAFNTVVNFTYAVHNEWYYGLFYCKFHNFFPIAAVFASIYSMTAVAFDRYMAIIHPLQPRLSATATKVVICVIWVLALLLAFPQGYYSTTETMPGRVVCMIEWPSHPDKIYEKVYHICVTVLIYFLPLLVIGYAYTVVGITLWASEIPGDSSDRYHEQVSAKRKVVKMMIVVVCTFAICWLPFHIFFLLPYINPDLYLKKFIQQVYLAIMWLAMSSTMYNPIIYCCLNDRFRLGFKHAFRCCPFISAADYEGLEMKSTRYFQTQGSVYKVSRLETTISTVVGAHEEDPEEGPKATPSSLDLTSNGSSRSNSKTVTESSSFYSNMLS

With `CN(C(=O)c1cc(C(F)(F)F)cc(C(F)(F)F)c1)[C@H](/C=C/C(=O)N[C@@H]1CCCCNC1=O)Cc1ccc(Cl)c(Cl)c1`, the Ki in [1] is 0.832 nM; in [2] it was 457 nM.
The like results for `CN(C(=O)c1cc(C(F)(F)F)cc(C(F)(F)F)c1)[C@@H](/C=C/C(=O)N[C@H]1CCCCNC1=O)Cc1ccc(Cl)c(Cl)c1` were, in that order, 8.71 nM and 102 nM.
In the case of `CN(C(=O)c1cc(C(F)(F)F)cc(C(F)(F)F)c1)[C@@H](/C=C/C(=O)N[C@@H]1CCCCNC1=O)Cc1ccc(Cl)c(Cl)c1` [DNK333], the F in series [3] was 41% and 17.4%. For the same compound, the AUC at 24 h in [4] was 6380 ng·h/mL; in series [5], 2710 ng·h/mL; in [6], 4690 ng·h/mL. Moreover, the half-life in series [7] is 3.8 h; in [9], 4.2 h. For the same compound, the T1/2 in series [8] came to 5.4 h. Moreover, the Cmax was 600 ng/mL in series [10] and 415 ng/mL in [11]. For the same compound, the results for the Kb in series [12] and in series [13] were 11.7 nM and 53.7 nM, respectively. The Ki in [1] was 4.17 nM; in series [2] it was 9.55 nM. Moreover, the values for the ED50 in series [14] and in [15] were 2.8 mg/kg and 1 mg/kg, respectively.
Consider `CN(C(=O)c1cc(C(F)(F)F)cc(C(F)(F)F)c1)[C@H](/C=C/C(=O)N[C@H]1CCCCNC1=O)Cc1ccc(Cl)c(Cl)c1`, for which the figures for the Ki in series [1] and in series [2] were 18.2 nM and 182 nM, respectively.

For orientation: Ki means a dissociation constant, usually derived from enzyme kinetics or from competition with a known ligand. What is called AUC is concentration integrated over time. One may read the half-life as how long it takes for the measured level to halve. A word on the Cmax: it is the peak of the concentration-time curve. The term ED50 denotes the dose that gives a 50% effect, or the effect in half of the subjects.
